Data published in ChEMBL document CHEMBL1142545, “1,3-Dialkyl-8-(hetero)aryl-9-OH-9-deazaxanthines as potent A2B adenosine receptor antagonists: design, synthesis, structure-affinity and structure-selectivity relationships” (Bioorg Med Chem, 2008).
In brackets after ≈: the same amount, converted by molar mass.

Assays:
Adenosine receptor A2b [1] = molecular target: T1, Adenosine receptor A2b (Homo sapiens, UniProt P29275); test: Displacement of [3H]DPCPX from human cloned adenosine A2B receptor expressed in HEK293 cells; assay type: cell-based
T1 sequence (P29275 whole entry): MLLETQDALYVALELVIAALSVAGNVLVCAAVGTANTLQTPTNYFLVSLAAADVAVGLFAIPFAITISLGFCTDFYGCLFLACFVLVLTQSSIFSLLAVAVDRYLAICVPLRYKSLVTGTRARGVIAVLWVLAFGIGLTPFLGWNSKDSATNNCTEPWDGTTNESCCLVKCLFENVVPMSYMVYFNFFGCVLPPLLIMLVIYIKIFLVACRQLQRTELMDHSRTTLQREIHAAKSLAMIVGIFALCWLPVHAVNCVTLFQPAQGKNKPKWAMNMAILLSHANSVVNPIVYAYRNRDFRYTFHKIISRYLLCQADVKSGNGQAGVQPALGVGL

Adenosine receptor A2a [2] = molecular target: Adenosine receptor A2a (Homo sapiens, UniProt P29274); test: Displacement of [3H]ZM241385 from human cloned adenosine A2A receptor expressed in human HeLa cells; assay type: cell-based
HeLa [3] = test: Selectivity index, ratio of Ki for human cloned adenosine A2A receptor expressed in human HeLa cells to Ki for human cloned adenosine A2B receptor expressed in HEK293 cells; assay type: cell-based
Outline: (§1)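 SI is the ratio of Ki values. […] A1 in CHO cells: [3H]DPCPX 2 nM. A2A in HeLa cells: [3H]ZM241385 3 nM. A2B in HEK-293 cells: [3H]DPCPX 25 nM. A3 in HeLa cells: [3H]NECA 30 nM. Filtration and scintillation counting.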

[4] = Methanol-water partition coefficient, log K by RP-HPLC; assay type: physicochemical
Outline: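 Reverse-phase HPLC with water–methanol 40/60 (v/v) mobile phase at 1.0 ml/min; dead time from KI in methanol; retention times in minutes; log k from capacity factor taken as lipophilicity index.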

[5] = Solubility in 50 mM Tris/HCl buffer at pH 7.4 by turbidimetric method; assay type: physicochemical
Outline: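 DMSO stock added stepwise (about 14 additions) to 50 mM Tris/HCl pH 7.4 at room temperature, final DMSO below 5%; precipitation detected as UV absorbance rise at 600–800 nm; solubility limit from bilinear fit of absorbance versus DMSO.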

Adenosine receptor A1 = molecular target: T2, Adenosine receptor A1 (Homo sapiens, UniProt P30542); test: Displacement of [3H]DPCPX from human cloned adenosine A1 receptor expressed in CHO cells; assay type: cell-based
T2 sequence (P30542 whole entry): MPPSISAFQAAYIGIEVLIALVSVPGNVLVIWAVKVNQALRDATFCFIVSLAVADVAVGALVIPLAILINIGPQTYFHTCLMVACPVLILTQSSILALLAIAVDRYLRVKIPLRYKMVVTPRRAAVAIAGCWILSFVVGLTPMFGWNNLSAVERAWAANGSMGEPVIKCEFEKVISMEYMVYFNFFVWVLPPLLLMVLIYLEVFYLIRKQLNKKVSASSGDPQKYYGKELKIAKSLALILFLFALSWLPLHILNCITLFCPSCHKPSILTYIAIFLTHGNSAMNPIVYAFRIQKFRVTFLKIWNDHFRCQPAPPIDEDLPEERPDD

Adenosine receptor A3 = Adenosine receptor A3 (Homo sapiens, UniProt P0DMS8); test: Displacement of [3H]NECA from human cloned adenosine A3 receptor expressed in human HeLa cells; assay type: cell-based
Adenosine receptor A2a [6] = molecular target: Adenosine receptor A2a (Rattus norvegicus, UniProt P30543); test: Antagonist activity at adenosine A2A receptor in Sprague-Dawley rat aorta assessed as inhibition of phenylephrine-induced contraction; assay type: functional, tissue-based; details: read-out: pA2 (converted)
Outline: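 Aorta from male Sprague-Dawley rats (200–250 g), cut into 4 mm rings in Krebs solution at 37 °C with carbogen, 2 g basal tension, stabilised 60 min. Rings were contracted with phenylephrine, then antagonist was incubated for 30 min before cumulative NECA relaxation curves. pA2 = log((EC50'/EC50) − 1) − log C, from NECA EC50 with and without antagonist.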

HEK293 = test: Selectivity index, ratio of Ki for human cloned adenosine A1 receptor expressed in CHO cells to Ki for human cloned adenosine A2B receptor expressed in HEK293 cells; assay type: cell-based; outline: as §1
HeLa [7] = test: Selectivity index, ratio of Ki for human cloned adenosine A3 receptor expressed in human HeLa cells to Ki for human cloned adenosine A2B receptor expressed in HEK293 cells; assay type: cell-based; outline: as §1
Adenosine receptor A2b [8] = molecular target: T3, Adenosine receptor A2b (Rattus norvegicus, UniProt P29276); test: Antagonist activity at adenosine A2B receptor in Wistar-Kyoto rat distal colon; details: read-out: pA2 (converted)
T3 sequence (P29276 whole entry): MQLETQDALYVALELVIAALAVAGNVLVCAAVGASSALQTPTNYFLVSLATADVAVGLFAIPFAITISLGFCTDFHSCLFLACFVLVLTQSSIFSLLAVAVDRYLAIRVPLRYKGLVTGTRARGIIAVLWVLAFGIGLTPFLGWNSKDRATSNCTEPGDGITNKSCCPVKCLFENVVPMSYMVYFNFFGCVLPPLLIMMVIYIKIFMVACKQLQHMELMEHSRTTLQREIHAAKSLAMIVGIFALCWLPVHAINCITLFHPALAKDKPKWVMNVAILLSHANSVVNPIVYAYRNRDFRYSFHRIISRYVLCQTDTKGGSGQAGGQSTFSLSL

Chain of Adenosine receptor A2a (Homo sapiens, UniProt P29274) (P29274 whole entry): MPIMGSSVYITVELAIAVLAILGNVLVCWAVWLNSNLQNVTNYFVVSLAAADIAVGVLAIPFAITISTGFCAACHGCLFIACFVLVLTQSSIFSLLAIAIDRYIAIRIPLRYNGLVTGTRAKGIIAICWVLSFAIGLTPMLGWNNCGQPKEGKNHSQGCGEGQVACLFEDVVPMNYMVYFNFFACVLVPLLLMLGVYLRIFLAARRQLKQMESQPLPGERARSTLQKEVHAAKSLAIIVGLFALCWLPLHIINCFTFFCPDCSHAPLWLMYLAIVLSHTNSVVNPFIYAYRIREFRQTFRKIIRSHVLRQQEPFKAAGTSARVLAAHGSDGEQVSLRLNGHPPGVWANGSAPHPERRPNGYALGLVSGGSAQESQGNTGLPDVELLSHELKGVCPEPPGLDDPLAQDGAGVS
Chain of Adenosine receptor A3 (P0DMS8 whole entry): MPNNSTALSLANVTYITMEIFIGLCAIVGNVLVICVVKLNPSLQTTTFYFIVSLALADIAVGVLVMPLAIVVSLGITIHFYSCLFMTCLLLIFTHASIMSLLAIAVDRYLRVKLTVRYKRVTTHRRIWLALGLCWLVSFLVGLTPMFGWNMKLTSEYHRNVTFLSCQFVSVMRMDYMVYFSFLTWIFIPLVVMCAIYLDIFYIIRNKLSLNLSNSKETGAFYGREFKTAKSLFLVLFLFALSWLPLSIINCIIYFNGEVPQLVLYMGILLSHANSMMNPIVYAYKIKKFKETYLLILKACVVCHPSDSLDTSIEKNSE
Chain of Adenosine receptor A2a (Rattus norvegicus, UniProt P30543) (P30543 whole entry): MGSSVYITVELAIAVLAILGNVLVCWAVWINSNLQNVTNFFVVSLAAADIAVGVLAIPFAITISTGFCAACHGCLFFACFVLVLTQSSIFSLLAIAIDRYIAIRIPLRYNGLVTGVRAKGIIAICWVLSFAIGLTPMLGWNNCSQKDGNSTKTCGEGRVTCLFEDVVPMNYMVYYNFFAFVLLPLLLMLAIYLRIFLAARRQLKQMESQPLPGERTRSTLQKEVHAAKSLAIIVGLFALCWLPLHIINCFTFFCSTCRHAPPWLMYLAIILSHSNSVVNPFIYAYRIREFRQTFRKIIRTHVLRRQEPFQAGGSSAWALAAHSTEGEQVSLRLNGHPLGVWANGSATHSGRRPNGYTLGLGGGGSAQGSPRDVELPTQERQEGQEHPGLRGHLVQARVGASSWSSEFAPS

## CCCn1c(=O)c2[nH]c(-c3ccc(C(C)=O)cc3)c(O)c2n(CCC)c1=O
Adenosine receptor A2b [1]
  Ki: 71 nM
Adenosine receptor A2a [2]
  Ki: 324 nM
HeLa [3]
  Ratio Ki: 4.6

## CCCn1c(=O)c2[nH]c(-c3ccc([N+](=O)[O-])cc3)c(O)c2n(CCC)c1=O
Adenosine receptor A2b [1]
  Ki: 50 nM
Adenosine receptor A2a [2]
  Ki: 145 nM
HeLa [3]
  Ratio Ki: 2.9

## CCCn1c(=O)c2c(cc(-c3ccc(O)cc3)n2O)n(CCC)c1=O
Adenosine receptor A2b [1]
  Ki: 115 nM
Adenosine receptor A2a [2]
  Ki: 102 nM
HeLa [3]
  Ratio Ki: 0.89

## CCCn1c(=O)c2[nH]c(-c3ccc(OC)cc3)c(O)c2n(CCC)c1=O
Adenosine receptor A2b [1]
  Ki: 24 nM
Adenosine receptor A2a [2]
  Ki: 148 nM
HeLa [3]
  Ratio Ki: 6.2
[4]
  log K: 0.51
[5]
  solubility kinetic: 120 µg/mL (≈ 336 µM)

## CCCn1c(=O)c2[nH]c(-c3ccccc3)c(O)c2n(CCC)c1=O
Adenosine receptor A2b [1]
  Ki: 54 nM
Adenosine receptor A2a [2]
  Ki: 50 nM
HeLa [3]
  Ratio Ki: 0.93
Adenosine receptor A1
  Ki: 83 nM
Adenosine receptor A3
  Ki: 182 nM

## Cc1ccc(-c2[nH]c3c(=O)n(C)c(=O)n(C)c3c2O)cc1
Adenosine receptor A2b [1]
  Ki: 513 nM
Adenosine receptor A2a [2]
  Ki: 2450 nM
HeLa [3]
  Ratio Ki: 4.8

## CCCn1c(=O)c2[nH]c(-c3ccc(N)cc3)c(O)c2n(CCC)c1=O
Adenosine receptor A2b [1]
  Ki: 19 nM
Adenosine receptor A2a [2]
  Ki: 166 nM
HeLa [3]
  Ratio Ki: 8.7
[4]
  log K: 0.96
[5]
  solubility kinetic: 30 µg/mL (≈ 87.6 µM)

## CCCn1c(=O)c2[nH]c(-c3ccc(C)cc3)cc2n(CCC)c1=O
Adenosine receptor A2b [1]
  Ki: 199 nM
Adenosine receptor A2a [2]
  Ki: 631 nM
HeLa [3]
  Ratio Ki: 3.2
[4]
  log K: 0.97
[5]
  solubility kinetic: 6 µg/mL (≈ 18.4 µM)

## CCCn1c(=O)c2[nH]c(-c3ccc(S(C)(=O)=O)cc3)c(O)c2n(CCC)c1=O
Adenosine receptor A2b [1]
  Ki: 6.5 nM
Adenosine receptor A2a [2]
  Ki: 28 nM
HeLa [3]
  Ratio Ki: 4.3
Adenosine receptor A1
  Ki: 63 nM
Adenosine receptor A3
  Ki: 295 nM

## CCCn1c(=O)c2c(cc(-c3ccc(OC)cc3)n2O)n(CCC)c1=O
Adenosine receptor A2b [1]
  Ki: 479 nM
Adenosine receptor A2a [2]
  Ki: 631 nM
HeLa [3]
  Ratio Ki: 1.3

## CCCn1c(=O)c2[nH]c(-c3ccco3)c(O)c2n(CCC)c1=O
Adenosine receptor A2b [1]
  Ki: 23 nM
Adenosine receptor A2a [2]
  Ki: 104 nM
HeLa [3]
  Ratio Ki: 4.5

## CCCn1c(=O)c2[nH]c(-c3ccc(OCC(=O)Nc4ccc(Br)cc4)cc3)cc2n(CCC)c1=O
HeLa [3]
  Ratio Ki: 14
Adenosine receptor A1
  Ki: 21 nM
Adenosine receptor A3
  Ki: 199 nM

## CCCn1c(=O)c2[nH]c(-c3ccc(OCC(=O)Nc4ccc(Br)cc4)cc3)c(O)c2n(CCC)c1=O
Adenosine receptor A2a [6]
  Kb: 224 nM
Adenosine receptor A2b [1]
  Ki: 1 nM
Adenosine receptor A2a [2]
  Ki: 100 nM
HeLa [3]
  Ratio Ki: 100
Adenosine receptor A1
  Ki: 79 nM
Adenosine receptor A3
  Ki: 1290 nM
HEK293
  Ratio Ki: 79
HeLa [7]
  Ratio Ki: 1290
Adenosine receptor A2b [8]
  Kb: 0.468 nM

## CCCn1c(=O)c2[nH]c(-c3ccc(C)cc3)c(O)c2n(CCC)c1=O
Adenosine receptor A2b [1]
  Ki: 89 nM
Adenosine receptor A2a [2]
  Ki: 89 nM
HeLa [3]
  Ratio Ki: 1
[4]
  log K: 0.83
[5]
  solubility kinetic: 30 µg/mL (≈ 87.9 µM)

## CCCn1c(=O)c2c(cc(-c3ccc(C)cc3)n2O)n(CCC)c1=O
Adenosine receptor A2b [1]
  Ki: 589 nM
Adenosine receptor A2a [2]
  Ki: 398 nM
HeLa [3]
  Ratio Ki: 0.66

## CCCn1c(=O)c2[nH]c(-c3ccc(O)cc3)c(O)c2n(CCC)c1=O
Adenosine receptor A2b [1]
  Ki: 11 nM
Adenosine receptor A2a [2]
  Ki: 118 nM
HeLa [3]
  Ratio Ki: 10.7
